Measurements from ChEMBL document CHEMBL1156009, “Eleven amino acid glucagon-like peptide-1 receptor agonists with antidiabetic activity” (J Med Chem, 2009).
pEC50, pIC50: −log10 of the molar value. Calls of active or inactive are those of the source. The rule behind the calls is not given here. Square brackets hold non-standard residues; d marks the D form. Peptide text beside a SMILES is read from it. Bip(2'-Et-4'-OMe) = CCc1cc(OC)ccc1-c1ccc(C[C@H](N)C(=O)O)cc1; Bip(2'-Me) = Cc1ccccc1-c1ccc(C[C@H](N)C(=O)O)cc1; αMePhe(2,6-F2) = C[C@](N)(Cc1c(F)cccc1F)C(=O)O; αMePhe(2-F) = C[C@](N)(Cc1ccccc1F)C(=O)O; Aib = CC(C)(N)C(=O)O

How the values were obtained:
[1] = molecular target: T1, Gastric inhibitory polypeptide receptor (Homo sapiens, UniProt P48546); test: Agonist activity at GIPR; assay type: functional
T1 sequence (P48546 whole entry): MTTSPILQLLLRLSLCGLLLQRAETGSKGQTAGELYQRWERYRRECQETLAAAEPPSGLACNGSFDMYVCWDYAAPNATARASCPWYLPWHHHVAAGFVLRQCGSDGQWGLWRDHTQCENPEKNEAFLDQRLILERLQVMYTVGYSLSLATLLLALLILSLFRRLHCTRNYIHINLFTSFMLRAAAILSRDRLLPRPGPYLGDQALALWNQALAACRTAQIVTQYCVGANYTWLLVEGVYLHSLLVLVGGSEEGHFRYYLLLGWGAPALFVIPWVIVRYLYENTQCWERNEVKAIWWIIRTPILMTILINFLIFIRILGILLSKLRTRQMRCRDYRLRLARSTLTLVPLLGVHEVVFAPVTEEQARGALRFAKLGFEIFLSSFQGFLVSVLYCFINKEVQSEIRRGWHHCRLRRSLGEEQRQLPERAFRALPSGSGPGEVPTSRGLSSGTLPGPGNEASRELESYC

[2] = Agonist activity at PACAP receptor; assay type: functional
Mus musculus [3] = test: Antidiabetic activity in insulin-resistant ob/ob mouse assessed as reduction in plasma glucose level at 30 nmol/kg, sc administered 30 mins before glucose infusion measured after 30 to 180 mins of glucose challenge by intraperitoneal glucose tolerance test; assay type: functional, organism-based
Method in brief: (§1)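 Male ob/ob mice, 19 weeks old, 6 per group, randomized on fed glucose and body weight. After an 18 h fast, single sc dose in 1:1 propylene glycol/20 mM sodium phosphate pH 7.4 (0.1 mL/100 g) at -30 min. 2 g/kg glucose (50%) given ip at time 0. Tail bleeds at 0, 30, 60, 120 and 180 min into K-EDTA. Glucose measured on analyzer, insulin by ultrasensitive mouse ELISA. ANOVA with Dunnett's test versus vehicle.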

Mus musculus [4] = test: Antidiabetic activity in insulin-resistant ob/ob mouse assessed as reduction in plasma glucose level at 300 nmol/kg, sc administered 30 mins before glucose infusion measured after 30 to 180 mins of glucose challenge by intraperitoneal glucose tolerance test; assay type: functional, organism-based; method in brief: as §1
[5] = Cmax in insulin-resistant ob/ob mouse at 300 nmol/kg, sc up to 24 hrs by LC-MS/MS analysis; assay type: ADME, organism-based; parameters: dose 300 nmol/kg, route subcutaneous; conditions: in vivo
Method in brief: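 ob/ob mice dosed sc at 300 nmol/kg in 1:1 propylene glycol/20 mM sodium phosphate pH 7.4. Plasma sampled at 1, 2, 4, 6, 8 and 24 h and quantified by LC-MS/MS.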

[6] = Agonist activity at VIP receptor; assay type: functional
Glucagon receptor = Glucagon receptor (Homo sapiens, UniProt P47871); test: Agonist activity at glucagon receptor; assay type: functional
Canis familiaris = test: Tmin in Beagle dog at 67 ug/kg, sc by LC-MS/MS analysis; assay type: ADME, organism-based, Canis lupus familiaris; conditions: in vivo, 0.067 mg/kg
Mus musculus [7] = test: Antidiabetic activity in insulin-resistant ob/ob mouse assessed as increase in plasma insulin level at 30 nmol/kg, sc administered 30 mins before glucose infusion measured after 30 to 180 mins of glucose challenge by intraperitoneal glucose tolerance test; assay type: functional, organism-based; method in brief: as §1
[8] = molecular target: T2, Glucagon-like peptide 1 receptor (Mus musculus, UniProt O35659); test: Agonist activity at mouse GLP1R expressed in CHO cells assessed as stimulation of intracellular [3H]cAMP accumulation by scintillation proximity assay; assay type: functional, cell-based
T2 sequence (O35659 whole entry): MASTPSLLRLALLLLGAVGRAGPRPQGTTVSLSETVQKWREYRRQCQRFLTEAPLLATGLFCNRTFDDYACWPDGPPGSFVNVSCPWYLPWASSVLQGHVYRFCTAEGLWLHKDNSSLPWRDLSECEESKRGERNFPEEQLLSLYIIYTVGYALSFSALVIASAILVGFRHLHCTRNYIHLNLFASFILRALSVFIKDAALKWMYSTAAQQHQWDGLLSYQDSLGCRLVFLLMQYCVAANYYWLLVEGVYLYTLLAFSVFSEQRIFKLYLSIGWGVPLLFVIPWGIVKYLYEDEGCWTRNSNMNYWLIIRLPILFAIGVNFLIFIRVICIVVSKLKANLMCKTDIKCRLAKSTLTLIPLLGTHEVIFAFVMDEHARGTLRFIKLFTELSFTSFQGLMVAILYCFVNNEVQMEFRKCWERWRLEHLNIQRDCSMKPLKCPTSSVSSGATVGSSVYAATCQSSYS
Method in brief: (§2)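 CHO cells stably expressing human or mouse GLP-1R, grown in F-12 with 10% FBS plus Geneticin (0.4 mg/mL human, 1 mg/mL mouse), plated 2×10^4/well overnight. Half-log dilutions made in DMSO, then in DPBS with 0.1 mM IBMX and 0.05% BSA (final 1% DMSO). Cells exposed 30 min. cAMP read by SPA and converted to pmol via standard curve. Duplicates, at least three separate runs.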

[9] = molecular target: T3, Parathyroid hormone/parathyroid hormone-related peptide receptor (Homo sapiens, UniProt Q03431); test: Agonist activity at PTHR; assay type: functional
T3 sequence (Q03431 whole entry): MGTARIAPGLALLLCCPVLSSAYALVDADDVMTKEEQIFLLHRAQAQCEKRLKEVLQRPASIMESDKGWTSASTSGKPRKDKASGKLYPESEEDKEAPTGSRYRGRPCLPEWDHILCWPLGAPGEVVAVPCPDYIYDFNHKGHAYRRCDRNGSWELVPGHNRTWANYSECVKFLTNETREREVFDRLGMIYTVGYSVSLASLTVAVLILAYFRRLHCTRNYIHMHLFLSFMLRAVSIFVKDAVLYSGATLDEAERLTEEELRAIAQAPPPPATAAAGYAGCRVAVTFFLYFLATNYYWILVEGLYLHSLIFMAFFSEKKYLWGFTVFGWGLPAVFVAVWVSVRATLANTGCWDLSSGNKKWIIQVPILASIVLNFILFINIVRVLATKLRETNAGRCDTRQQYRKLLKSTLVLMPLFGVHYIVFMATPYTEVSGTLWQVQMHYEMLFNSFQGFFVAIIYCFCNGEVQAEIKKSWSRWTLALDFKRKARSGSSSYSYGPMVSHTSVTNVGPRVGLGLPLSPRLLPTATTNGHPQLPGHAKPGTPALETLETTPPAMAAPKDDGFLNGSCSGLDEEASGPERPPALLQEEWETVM

Mus musculus [10] = test: Antidiabetic activity in insulin-resistant ob/ob mouse assessed as increase in plasma insulin level at 300 nmol/kg, sc administered 30 mins before glucose infusion measured after 60 mins of glucose challenge by intraperitoneal glucose tolerance test; assay type: functional, organism-based; method in brief: as §1
Mus musculus [11] = test: Antidiabetic activity in insulin-resistant ob/ob mouse assessed as increase in plasma insulin level at 300 nmol/kg, sc administered 30 mins before glucose infusion measured after 30 mins of glucose challenge by intraperitoneal glucose tolerance test; assay type: functional, organism-based; method in brief: as §1
[12] = molecular target: Glucagon-like peptide 1 receptor (Homo sapiens, UniProt P43220); test: Agonist activity at human GLP1R expressed in CHO cells assessed as stimulation of intracellular [3H]cAMP accumulation after 30 mins by scintillation proximity assay; assay type: functional, cell-based; method in brief: as §2
[13] = Mean residence time in Beagle dog at 67 ug/kg, sc by LC-MS/MS analysis; assay type: ADME, organism-based, Canis lupus familiaris; conditions: in vivo, 0.067 mg/kg
[14] = Half life in patient with type 2 diabetes at 2.5 to 25 nmol, iv administered as bolus dose; assay type: ADME, organism-based; conditions: human, in vivo

Chain of Glucagon-like peptide 1 receptor (Homo sapiens, UniProt P43220) (P43220 whole entry): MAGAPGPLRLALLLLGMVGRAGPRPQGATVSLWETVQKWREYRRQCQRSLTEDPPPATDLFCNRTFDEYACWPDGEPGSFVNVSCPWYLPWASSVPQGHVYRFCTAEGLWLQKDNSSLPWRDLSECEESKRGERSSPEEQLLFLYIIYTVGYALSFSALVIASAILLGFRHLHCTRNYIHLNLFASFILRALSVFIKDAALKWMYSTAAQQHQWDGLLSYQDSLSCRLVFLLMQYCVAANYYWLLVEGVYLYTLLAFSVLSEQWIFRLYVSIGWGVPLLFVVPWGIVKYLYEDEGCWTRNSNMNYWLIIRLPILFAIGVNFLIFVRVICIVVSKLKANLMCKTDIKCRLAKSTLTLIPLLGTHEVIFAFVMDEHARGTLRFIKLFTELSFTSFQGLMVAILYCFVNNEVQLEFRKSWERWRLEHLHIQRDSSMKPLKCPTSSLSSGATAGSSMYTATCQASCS
Chain of Glucagon receptor (P47871 whole entry): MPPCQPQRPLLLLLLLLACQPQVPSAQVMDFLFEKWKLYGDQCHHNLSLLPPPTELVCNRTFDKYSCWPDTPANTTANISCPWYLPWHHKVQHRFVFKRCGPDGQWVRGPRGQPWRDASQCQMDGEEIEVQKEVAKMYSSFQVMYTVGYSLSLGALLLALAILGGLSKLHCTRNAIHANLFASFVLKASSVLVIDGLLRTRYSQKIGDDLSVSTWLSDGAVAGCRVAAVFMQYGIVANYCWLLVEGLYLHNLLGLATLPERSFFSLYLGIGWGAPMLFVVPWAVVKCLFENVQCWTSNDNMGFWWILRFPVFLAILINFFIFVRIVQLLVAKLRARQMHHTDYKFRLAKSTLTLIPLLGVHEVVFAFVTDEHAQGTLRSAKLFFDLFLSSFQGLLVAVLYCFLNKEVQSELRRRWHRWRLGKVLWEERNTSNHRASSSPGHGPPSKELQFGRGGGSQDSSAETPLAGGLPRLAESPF

CCc1cc(OC)ccc1-c1ccc(C[C@H](NC(=O)[C@H](CC(=O)O)NC(=O)[C@H](CO)NC(=O)[C@@H](NC(=O)[C@](C)(Cc2ccccc2F)NC(=O)[C@@H](NC(=O)CNC(=O)[C@H](CCC(=O)O)NC(=O)C(C)(C)NC(=O)[C@@H](N)Cc2cnc[nH]2)[C@@H](C)O)[C@@H](C)O)C(=O)N[C@@H](Cc2ccc(-c3ccccc3C)cc2)C(N)=O)cc1 (H-H[Aib]EGT[αMePhe(2-F)]TSD[Bip(2'-Et-4'-OMe)][Bip(2'-Me)]-NH2)
pEC50 [1]: < 5.00
pIC50 [1]: < 5.00
pEC50 [2]: < 5.00
pIC50 [2]: < 5.00
Activity (Mus musculus [3]): Active
Activity (Mus musculus [4]): Active
Cmax [5]: > 2000 nM
pEC50 [6]: < 5.00
pIC50 [6]: < 5.00
pEC50 (Glucagon receptor): < 5.00
pIC50 (Glucagon receptor): < 5.00
Tmin (Canis familiaris): 8 h
Activity (Mus musculus [7]): Active
pEC50 [8]: 8.62
pEC50 [9]: < 5.00
pIC50 [9]: < 5.00
Activity (Mus musculus [10]): Active
Activity (Mus musculus [11]): Active
pEC50 [12]: 10.06

CCc1cc(OC)ccc1-c1ccc(C[C@H](NC(=O)[C@H](CC(=O)O)NC(=O)[C@H](CO)NC(=O)[C@@H](NC(=O)[C@](C)(Cc2c(F)cccc2F)NC(=O)[C@@H](NC(=O)CNC(=O)[C@H](CCC(=O)O)NC(=O)C(C)(C)NC(=O)[C@@H](N)Cc2cnc[nH]2)[C@@H](C)O)[C@@H](C)O)C(=O)N[C@@H](Cc2ccc(-c3ccccc3C)cc2)C(N)=O)cc1 (H-H[Aib]EGT[αMePhe(2,6-F2)]TSD[Bip(2'-Et-4'-OMe)][Bip(2'-Me)]-NH2)
Activity (Mus musculus [4]): Active
Cmax [5]: > 2000 nM
Tmin (Canis familiaris): 24 h
pEC50 [8]: 9.10
Activity (Mus musculus [10]): Active
MRT [13]: 20 h
Activity (Mus musculus [11]): Active
pEC50 [12]: 9.92

CC[C@H](C)[C@H](NC(=O)[C@H](Cc1ccccc1)NC(=O)[C@H](CCC(=O)O)NC(=O)[C@H](CCCCN)NC(=O)[C@H](C)NC(=O)[C@H](C)NC(=O)[C@H](CCC(N)=O)NC(=O)CNC(=O)[C@H](CCC(=O)O)NC(=O)[C@H](CC(C)C)NC(=O)[C@@H](NC(=O)[C@H](CO)NC(=O)[C@H](CO)NC(=O)[C@@H](NC(=O)[C@H](CC(=O)O)NC(=O)[C@H](CO)NC(=O)[C@@H](NC(=O)[C@H](Cc1ccccc1)NC(=O)[C@@H](NC(=O)CNC(=O)[C@H](CCC(=O)O)NC(=O)[C@H](C)NC(=O)[C@@H](N)Cc1cnc[nH]1)[C@@H](C)O)[C@@H](C)O)C(C)C)[C@@H](C)O)C(=O)N[C@@H](C)C(=O)N[C@@H](Cc1c[nH]c2ccccc12)C(=O)N[C@@H](CC(C)C)C(=O)N[C@H](C(=O)N[C@@H](CCCCN)C(=O)NCC(=O)N[C@@H](CCCN=C(N)N)C(N)=O)C(C)C
half-life [14]: 2 min
pEC50 [12]: 10.47
